Measurements reported in ChEMBL document CHEMBL1955833, “Wnt inhibition correlates with human embryonic stem cell cardiomyogenesis: a structure-activity relationship study based on inhibitors for the Wnt response” (J Med Chem, 2012).
pIC50: −log10 of the molar value.

What was measured:
H9 [1] = experiment: Cardiogenic activity in human H9 cells at 10 uM after 14 days by MYH6-mCherry reporter gene assay relative to 4-[(1R,2S,6R,7S)-3,5-dioxo-4-azatricyclo[5.2.1.0~2,6~]dec-8-en-4-yl]-N-quinolin-8-ylbenzamide; type: functional
In short: (§1)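 hESC embryoid bodies grown to day 4, dissociated to single cells and plated in 384-well format with serial compound dilutions. At day 10 switched to serum-free medium with T3. At day 14 moved to PBS and imaged for red fluorescence. Total area and intensity of the MYH6-mCherry reporter were quantified per well and expressed as percent cardiogenesis, with the reference set to 100% at its maximum.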

[2] = Inhibition of beta-catenin-dependent canonical Wnt3A pathway in human HEK293T cells at 1 uM by luciferase reporter gene assay; type: cell-based; settings: HEK-293T
In short: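 HEK293T cells transiently co-transfected with Super(8x)TOPflash (TCF-firefly luciferase), TK-Renilla luciferase for normalization, and a Wnt3A-expressing vector to activate the pathway. Compounds tested at a single concentration of 1 μM, alongside untreated and DMSO vehicle controls. Firefly signal normalized to Renilla.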

[3] = Inhibition of beta-catenin-dependent canonical Wnt3 pathway in human HEK293T cells by luciferase reporter gene assay; type: cell-based; settings: HEK-293T
H9 [4] = experiment: Cardiogenic activity in human H9 cells after 14 days by MYH6-mCherry reporter gene assay relative to 4-[(1R,2S,6R,7S)-3,5-dioxo-4-azatricyclo[5.2.1.0~2,6~]dec-8-en-4-yl]-N-quinolin-8-ylbenzamide; type: functional; in short: as §1
[5] = Cardiogenic activity in human embryonic stem cells at 2.5 uM by MYH6 reporter gene assay relative to control; type: functional, Embryonic stem cell
HEK-293T = experiment: Cytotoxicity against human HEK293T cells at 0.2 to 20 uM after 24 hrs by alamar blue assay; type: cell-based
[6] = Half life in phosphate buffer pH 7.4 at 10 uM by HPLC analysis; type: physicochemical
In short: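 Degradation followed by HPLC, and half-life determined where degradation occurred.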

[7] = Cardiogenic activity in human embryonic stem cells at 2 uM by MYH6 reporter gene assay relative to control; type: functional, Embryonic stem cell

pIC50 [3] | half-life at 10 µM [6] | SMILES | Activity (H9 [1]) | inhibition [2] | Activity (H9 [4]) | Activity (H9 [4]; record 2) | fold change (FC) [5] | Activity (HEK-293T) | fold change (FC) [7]
7.03 |  | O=C1[C@@H]2[C@@H]3CC[C@@H](C3)[C@@H]2C(=O)N1[C@H]1CC[C@H](C(=O)Nc2cccc3ccncc23)CC1 | 24% | 91% | Dose-dependent effect | 25% |  |  | 
6.27 |  | Cc1ccc2nc(NC(=O)CSc3nc4c(c(=O)n3-c3ccc(F)cc3)SCC4)sc2c1 |  |  |  |  | 1000 | Non-toxic | 
6.92 | 3.8 h | O=C(Nc1ccc(N2C(=O)[C@@H]3[C@@H]4CC[C@@H](C4)[C@@H]3C2=O)cc1)c1cccc2cccnc12 |  | 91% | 1% |  |  |  | 
7.29 |  | Oc1nc(-c2ccc(C(F)(F)F)cc2)nc2c1CSCC2 |  |  |  |  |  | Non-toxic | 1000
